# Experimental data reported in PMC6777294 (ACS Omega, 2019).
# Read-outs that look alike come from different tables or passages of the source.
# Assays:
# rat MAO enzyme = conditions: cited from earlier work
# hMAO-A [1] = molecular target: T1, hMAO-A (Homo sapiens, UniProt P21397); assay: biochemical; conditions: Table 2; for IC50: IC50 (μM) hMAO-A (n = 3), log dose inhibition curve, mean ± SD of triplicate; for SI (selective index): ratio of hMAO-B IC50/hMAO-A IC50
# T1 sequence (P21397 1-527): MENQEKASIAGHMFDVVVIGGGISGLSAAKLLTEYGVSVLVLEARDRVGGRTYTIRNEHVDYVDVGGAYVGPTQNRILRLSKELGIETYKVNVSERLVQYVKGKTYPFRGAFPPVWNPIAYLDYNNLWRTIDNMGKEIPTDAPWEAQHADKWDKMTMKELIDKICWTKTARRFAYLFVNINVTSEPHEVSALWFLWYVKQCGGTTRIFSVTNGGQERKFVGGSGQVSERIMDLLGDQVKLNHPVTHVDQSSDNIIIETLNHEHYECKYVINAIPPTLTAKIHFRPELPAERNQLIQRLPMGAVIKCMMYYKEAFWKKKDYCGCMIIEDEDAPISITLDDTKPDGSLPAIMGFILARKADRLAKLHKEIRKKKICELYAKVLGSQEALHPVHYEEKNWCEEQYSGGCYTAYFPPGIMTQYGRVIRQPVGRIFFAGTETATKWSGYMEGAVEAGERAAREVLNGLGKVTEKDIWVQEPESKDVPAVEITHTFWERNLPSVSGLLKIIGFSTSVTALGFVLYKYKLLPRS
# hMAO-B [2] = molecular target: T2, hMAO-B (Homo sapiens, UniProt P27338); assay: In vitro human MAO inhibitory assay; format: biochemical
# T2 sequence (P27338 1-520): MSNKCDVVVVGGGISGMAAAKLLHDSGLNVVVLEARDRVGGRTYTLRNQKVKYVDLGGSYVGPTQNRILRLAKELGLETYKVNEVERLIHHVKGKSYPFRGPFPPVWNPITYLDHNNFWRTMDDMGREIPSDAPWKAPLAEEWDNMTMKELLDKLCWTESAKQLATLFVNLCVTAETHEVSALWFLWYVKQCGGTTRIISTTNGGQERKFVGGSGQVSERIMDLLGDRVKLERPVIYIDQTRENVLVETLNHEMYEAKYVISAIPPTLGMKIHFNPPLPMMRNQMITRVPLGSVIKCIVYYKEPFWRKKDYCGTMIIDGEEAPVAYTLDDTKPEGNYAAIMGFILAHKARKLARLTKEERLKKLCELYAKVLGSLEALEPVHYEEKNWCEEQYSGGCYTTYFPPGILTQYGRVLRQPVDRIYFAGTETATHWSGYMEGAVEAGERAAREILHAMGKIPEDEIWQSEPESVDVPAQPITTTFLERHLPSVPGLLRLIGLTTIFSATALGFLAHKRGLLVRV
# hMAO-A [3] = molecular target: T1, hMAO-A; assay: Enzyme kinetics of hMAO-A inhibition; format: biochemical; conditions: for inhibition type: hMAO-A, determined by Lineweaver–Burk plot
# Procedure, shortened: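 hMAO-A activity was measured with the chemiluminescent MAO-Glo kit assay. Reactions ran at three MAO substrate concentrations (320, 160 and 80 μM), with or without test compound. Michaelis–Menten and Lineweaver–Burk plots gave Km, Vmax and inhibition mode. Ki came from secondary plots: Kic for inhibitor binding free enzyme, Kiu for binding the enzyme–substrate complex.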
# mouse liver MAO enzyme = conditions: cited from earlier work
# hMAO-B [4] = molecular target: T2, hMAO-B; assay: Enzyme kinetics of hMAO-B inhibition; format: biochemical
# Procedure, shortened: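 For hMAO-B, chemiluminescent MAO-Glo kit reactions were set up at three MAO substrate levels (32, 16 and 8 μM), with or without test compound. Inhibition mode, Km and Vmax were read from Michaelis–Menten and Lineweaver–Burk plots. Secondary plots gave Ki: Kic for inhibitor binding free enzyme, Kiu for binding the enzyme–substrate complex.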
# hMAO-A [5] = molecular target: T1, hMAO-A; conditions: data reproduced from recent publication ref 32; cited from earlier work
Structure (SMILES),IC50 (hMAO-A [1]),IC50 (hMAO-B [2]),activity against rat MAO enzyme (rat MAO enzyme),further results
"O=C1c2cccc(O)c2C(=O)c2c(O)cccc21 [1,8-dihydroxyanthraquinone]",–,–,inactive,–
"Cc1cc(O)c2c(c1)C(=O)c1cccc(O)c1C2=O [Compound 1, chrysophanol]",> 400 µM,> 400 µM,inactive,–
"COc1cc(O)c2c(c1)C(=O)c1cc(C)cc(O)c1C2=O [Compound 2, physcion]",> 400 µM,> 400 µM,inactive,–
"COc1c(O)c(C)cc2c1C(=O)c1c(O)cccc1C2=O [Compound 4, obtusifolin]",31.8 ± 0.6 µM,> 400 µM,–,–
"COc1c(O)cc2c(c1O)C(=O)c1c(cc(C)c(O)c1OC)C2=O [Compound 5, aurantio-obtusin]",27.2 ± 0.85 µM,174 ± 1.86 µM,–,SI (selective index) (hMAO-A [1]): 6.40
"COc1cc(O)c2c(O)c3c(=O)cc(C)oc3cc2c1 [Compound 13, rubrofusarin]",–,91.4 ± 1.31 µM,–,SI (selective index) (hMAO-A [1]): 15.49; Kiu (binding constant of inhibitor with enzyme–substrate complex) (hMAO-A [5]): 4.22; inhibition type (hMAO-A [5]): mixed-type
O=C(O)c1cc(O)c2c(c1)C(=O)c1cccc(O)c1C2=O [rhein],–,–,inactive,–

# More lines, main results first:
IC50 (hMAO-A [1]),IC50 (hMAO-B [2]),Structure (SMILES),activity against rat MAO enzyme (rat MAO enzyme),further results
328 ± 10.2 µM,> 400 µM,"COc1cc2c(c(OC)c1OC)C(=O)c1c(cc(C)c(O)c1OC)C2=O [Compound 6, chryso-obtusin]",–,–
2.47 ± 0.14 µM,> 400 µM,"O=C1c2cccc(O)c2C(=O)c2c(O)cc(CO)cc21 [Compound 9, aloe-emodin]",inactive,Ki (hMAO-A [3]): 0.5 µM; inhibition type (hMAO-A [3]): competitive
23.3 ± 1.46 µM,54.7 ± 0.74 µM,"Cc1cc(O)c2c(c1)C(=O)c1cc(O)cc(O)c1C2=O [Compound 10, emodin]",inactive,IC50 (mouse liver MAO enzyme): 37 µM
0.17 ± 0.01 µM,10.6 ± 0.28 µM,"COc1cc(O)cc2c1C(=O)c1c(O)cc(C)cc1C2=O [Compound 12, questin]",–,"Ki (hMAO-A [3]): 0.13 µM; inhibition type (hMAO-A [3]): competitive; Ki (hMAO-B [4]): 4.14 µM; inhibition type (hMAO-B [4]; hMAO-B, determined by Lineweaver–Burk plot): competitive"
